Test results reported in ChEMBL document CHEMBL1221202, “Small-molecule pheromones that control dauer development in Caenorhabditis elegans” (Nat Chem Biol, 2007).
Active and inactive are the calls of the source. No cut-off for these calls is given here.

Assays:
Caenorhabditis elegans [1] = test: Induction of dauer formation in wild type Caenorhabditis elegans Bristol […] at 25 degC; format: functional, organism-based
Summary of the method: (§1)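 Wild-type N2 eggs were laid on plates containing a range of ascaroside concentrations plus a little food, then held at 20 °C or 25 °C, and percent dauer formation was scored. Each value is the mean of three experiments. EC50 was taken as half-maximal activity from a sigmoidal fit with the lower limit fixed at 0 and the upper limit left free.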

Caenorhabditis elegans [2] = test: Induction of dauer formation in wild type Caenorhabditis elegans Bristol […] at 20 degC; format: functional, organism-based; summary of the method: as §1
Caenorhabditis elegans [3] = test: Induction of dauer formation in Caenorhabditis elegans Bristol daf-7(1372) mutant at 20 degC; format: functional, organism-based
Summary of the method: (§2)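 Dauer formation assay: eggs were laid on agar plates containing a range of ascaroside concentrations plus a small amount of food, and percent dauer formation was scored. Stock worms were maintained at 20–23 °C on NG plates made with Noble agar and seeded with E. coli OP50.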

Caenorhabditis elegans [4] = test: Induction of dauer formation in Caenorhabditis elegans Bristol osm-9(ky10) mutant at 20 degC; format: functional, organism-based; summary of the method: as §2
Caenorhabditis elegans [5] = test: Induction of dauer formation in Caenorhabditis elegans Bristol ocr-2(ak47) mutant at 20 degC; format: functional, organism-based; summary of the method: as §2
Caenorhabditis elegans [6] = test: Induction of dauer formation in Caenorhabditis elegans Bristol tax-2(p691) mutant at 20 degC; format: functional, organism-based; summary of the method: as §2
Caenorhabditis elegans [7] = test: Induction of dauer formation in Caenorhabditis elegans Bristol tax-4(p678) mutant at 20 degC; format: functional, organism-based; summary of the method: as §2
Caenorhabditis elegans [8] = test: Induction of dauer formation in Caenorhabditis elegans Bristol egl-4(ks61) mutant at 20 degC; format: functional, organism-based; summary of the method: as §2
Caenorhabditis elegans [9] = test: Induction of dauer formation in wild type Caenorhabditis elegans Bristol N2 at 73 uM

SMILES | EC50 (Caenorhabditis elegans [1]) [nM] | EC50 (Caenorhabditis elegans [2]) [nM] | Activity (Caenorhabditis elegans [3]) | Activity (Caenorhabditis elegans [4]) | Activity (Caenorhabditis elegans [5]) | Activity (Caenorhabditis elegans [6]) | Activity (Caenorhabditis elegans [7]) | Activity (Caenorhabditis elegans [8]) | Activity (Caenorhabditis elegans [9])
CC(=O)CC[C@@H](C)O[C@@H]1O[C@@H](C)[C@H](O)C[C@H]1O | 120 | 460 | inactive | inactive | inactive | inactive | inactive | inactive | Active
C[C@H](CCCCC(=O)O)O[C@@H]1O[C@@H](C)[C@H](O)C[C@H]1O [DAUMONE] | 18000 | 88000 | inactive | inactive | inactive | inactive | inactive | inactive | 
C[C@H](CCCC/C=C/C(=O)O)O[C@@H]1O[C@@H](C)[C@H](O)C[C@H]1O | 370 | 1100 | inactive | inactive | inactive | inactive | inactive | inactive | Active
